{"data": "Assay results gathered from unrelated publications", "read-out": "cell growth or viability", "note": "Lines come from different studies, so protocols differ."}
{"Compound": "C=C(C)[C@@H]1CC[C@]2(C(=O)O)CC[C@]3(C)[C@H](CC[C@@H]4[C@@]5(C)CC[C@H](O)C(C)(C)[C@@H]5CC[C@]43C)[C@@H]12", "cell line": "WS1", "time": "48 h", "endpoint": "IC50", "value": "36 µM"}
{"Compound": "c1cc(CN2CCCNCCNCCCNCC2)ccc1CN1CCCNCCNCCCNCC1", "cell line": "TZM-bl", "endpoint": "CC50", "value": "> 1 µM"}
{"Compound": "CC1(C)CC[C@]2(C)CC[C@]3(C)[C@H]4CC=C5[C@@H](CC[C@H](O)C5(C)C)[C@]4(C)CC[C@@]3(C)[C@@H]2C1", "cell line": "HEp-2", "method": "WST-1", "endpoint": "IC50", "value": "48.1 µM"}
{"Compound": "CCCCCCCCCCCCCCCCOP(=O)([O-])OCC[N+](C)(C)C", "cell line": "THP-1", "time": "72 h", "endpoint": "CC50", "value": "> 40 µM"}
{"Compound": "CC(=O)O[C@@H]1c2c(ccc3ccc(=O)oc23)OC(C)(C)[C@@H]1OC(=O)C1(C)OC1C (stereo partly drawn)", "cell line": "MCF7", "method": "WST-1", "endpoint": "IC50", "value": "25.1 µM"}
{"Compound": "C=C(C)[C@H](CCC(C)(C)O)Cc1c(O)cc(OC)c2c1O[C@H](c1ccc(O)cc1O)CC2=O", "cell line": "MCF7", "method": "MTT", "time": "48 h", "endpoint": "IC50", "value": "> 100 µM"}
{"Compound": "CC[C@H](C)C(=O)O[C@H]1C[C@@H](C)C=C2C=C[C@H](C)[C@H](CC[C@@H]3C[C@@H](O)CC(=O)O3)[C@H]21", "cell line": "SW-620", "method": "SRB", "time": "72 h", "endpoint": "IC50", "value": "0.08 µM"}
{"Compound": "C=C1C(=O)O[C@H]2[C@H]1CC/C(C)=C/CC[C@@]1(C)O[C@@H]21", "cell line": "THP-1", "method": "ATP luminescence", "time": "17 h", "endpoint": "IC50", "value": "8.89 µM"}
{"Compound": "C[C@@H]1[C@H](O)[C@@H](C)/C=C/C=C/C=C/C=C/C=C/C=C/C=C/[C@H](O[C@@H]2O[C@H](C)[C@@H](O)[C@H](N)[C@@H]2O)C[C@@H]2O[C@](O)(C[C@@H](O)C[C@@H](O)[C@H](O)CC[C@@H](O)C[C@@H](O)CC(=O)O[C@H]1C)C[C@H](O)[C@H]2C(=O)O", "cell line": "THP-1", "method": "MTT", "time": "72 h", "endpoint": "CC50", "value": "3.6 µM"}
{"Compound": "COC(=O)[C@]1(O)C[C@@H](O)[C@@H](O)[C@H](OC(=O)/C=C/c2ccc(O)c(O)c2)C1", "cell line": "HEp-2", "method": "WST-1", "endpoint": "IC50", "value": "21.2 µM"}
{"Compound": "CC(C)(C)CC(C)(C)Nc1c(-c2ccccc2)nc2ncccn12", "cell line": "MCF7", "method": "MTT", "tested at": "25 µM", "time": "48 h", "endpoint": "viability", "value": "44.9%"}
{"Compound": "Cc1cccc2nc(-c3ccc([N+](=O)[O-])o3)[nH]c12", "cell line": "HEp-2", "method": "resazurin", "time": "72 h", "endpoint": "CC50", "value": "1.7 µM"}
{"Compound": "CC(=O)OC1c2c(ccc3ccc(=O)oc23)OC(C)(C)C1OC(=O)C(C)(O)C(C)O (stereo not drawn)", "cell line": "HEp-2", "method": "WST-1", "endpoint": "IC50", "value": "11.3 µM"}
{"Compound": "O=[N+]([O-])c1ccc(-c2nc3cc(Cl)ccc3[nH]2)o1", "cell line": "HEp-2", "method": "resazurin", "time": "72 h", "endpoint": "CC50", "value": "5 µM"}
{"Compound": "C[C@@H]1O[C@@H](OC[C@H]2O[C@@H](Oc3c(-c4ccc(O)c(O)c4)oc4cc(O)cc(O)c4c3=O)[C@H](O)[C@@H](O)[C@@H]2O)[C@H](O)[C@H](O)[C@H]1O", "cell line": "TZM-bl", "method": "MTT", "time": "48 h", "endpoint": "CC50", "value": "> 250 µg/mL"}
